Columns and labels:
[1] = test system: U2OS; experiment: Multiplex assay against U2OS; format: toxicity, cell-based; conditions: human
In short: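 With compound added, live cells were imaged on a CQ1 microscope at 37°C and 5% CO2; staining with Hoechst33342, BioTracker Green Microtubule Cytoskeleton Dye, MitoTracker Red and Annexin V Alexa Fluor 680 had been done at seeding. The CellPathfinder machine-learning gating scheme split cells into Hoechst high-intensity objects or normal cells, normal cells into healthy, pyknosed or fragmented nuclei, and pyknosed cells into mitotic or apoptotic. The tubulin, mitochondrial-mass and membrane-permeability phenotypes are per cents of healthy-nucleus cells.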

[2] = test system: Fibroblast; experiment: Incucyte cell viability with human fibroblast; format: toxicity, cell-based; conditions: 10 µM, compound concentration 10 uM; also: filed as whole numbers so only -1 and 0 and 1 occur
[3] = 12 h, 1 µM, compound concentration 1 uM, replicate 1
[4] = 12 h, 1 µM, compound concentration 1 uM, replicate 2
[5] = 12 h, 10 µM, compound concentration 10 uM, replicate 1
[6] = 12 h, 10 µM, compound concentration 10 uM, replicate 2
[7] = 24 h, 1 µM, compound concentration 1 uM, replicate 1
[8] = 24 h, 1 µM, compound concentration 1 uM, replicate 2
[9] = 24 h, 10 µM, compound concentration 10 uM, replicate 1
[10] = 24 h, 10 µM, compound concentration 10 uM, replicate 2
[11] = 48 h, 1 µM, compound concentration 1 uM, replicate 1
[12] = 48 h, 1 µM, compound concentration 1 uM, replicate 2
[13] = 48 h, 10 µM, compound concentration 10 uM, replicate 1
[14] = 48 h, 10 µM, compound concentration 10 uM, replicate 2

For `CC(C)N1CCC(C)(C)c2cc(C#Cc3ccc(C(=O)O)cc3)ccc21`, the “Population Apoptotic (%)” value [1, 3] was 30%, the “Population Healthy Nuclei (%)” value [1, 3] was 74% and the “Population Hoechst High Intensity Objects (%)” value [1, 3] was 12%. For the same molecule, the “Population Membrane Permeable-Phenotype (%)” value [1, 3] was 3%, the “Population Mitochondria Different-Phenotype (%)” value [1, 3] was 4% and the “Population Mitotic Cells (%)” value [1, 3] was 70%. For the same molecule, the “Population Normal (%)” value [1, 3] was 88%, the “Population Pyknosed Nuclei (%)” value [1, 3] was 9% and the “Population Tubulin-Different-Phenotype (%)” value [1, 3] was 21%. The “Total Cell Count” value [1, 3] was 125, the “Population Apoptotic (%)” value [1, 4] was 20% and the “Population Fragmented Nuclei (%)” value [1, 4] was 16%. For the same molecule, the “Population Healthy Nuclei (%)” value [1, 4] was 75%, the “Population Hoechst High Intensity Objects (%)” value [1, 4] was 13% and the “Population Membrane Permeable-Phenotype (%)” value [1, 4] was 6%. For the same molecule, the “Population Mitochondria Different-Phenotype (%)” value [1, 4] was 15%, the “Population Mitotic Cells (%)” value [1, 4] was 80% and the “Population Normal (%)” value [1, 4] was 86%. For the same molecule, the “Population Pyknosed Nuclei (%)” value [1, 4] was 8%, the “Population Tubulin-Different-Phenotype (%)” value [1, 4] was 20% and the “Total Cell Count” value [1, 4] was 69. The “Population Apoptotic (%)” value [1, 5] was 60%, the “Population Fragmented Nuclei (%)” value [1, 5] was 52% and the “Population Healthy Nuclei (%)” value [1, 5] was 43%. For the same molecule, the “Population Hoechst High Intensity Objects (%)” value [1, 5] was 54%, the “Population Membrane Permeable-Phenotype (%)” value [1, 5] was 8% and the “Population Mitochondria Different-Phenotype (%)” value [1, 5] was 8%. The “Population Mitotic Cells (%)” value [1, 5] was 40%, the “Population Normal (%)” value [1, 5] was 45% and the “Population Pyknosed Nuclei (%)” value [1, 5] was 4%. The “Population Tubulin-Different-Phenotype (%)” value [1, 5] was 13%, the “Total Cell Count” value [1, 5] was 542 and the “Population Apoptotic (%)” value [1, 6] was 0%. For the same molecule, the “Population Fragmented Nuclei (%)” value [1, 6] was 55%, the “Population Healthy Nuclei (%)” value [1, 6] was 44% and the “Population Hoechst High Intensity Objects (%)” value [1, 6] was 71%. For the same molecule, the “Population Membrane Permeable-Phenotype (%)” value [1, 6] was 4%, the “Population Mitochondria Different-Phenotype (%)” value [1, 6] was 14% and the “Population Mitotic Cells (%)” value [1, 6] was 0%. The “Population Normal (%)” value [1, 6] was 28%, the “Population Pyknosed Nuclei (%)” value [1, 6] was 0% and the “Population Tubulin-Different-Phenotype (%)” value [1, 6] was 28%. The “Total Cell Count” value [1, 6] was 327, the “Population Apoptotic (%)” value [1, 7] was 54% and the “Population Fragmented Nuclei (%)” value [1, 7] was 11%. For the same molecule, the “Population Healthy Nuclei (%)” value [1, 7] was 80%, the “Population Hoechst High Intensity Objects (%)” value [1, 7] was 7% and the “Population Membrane Permeable-Phenotype (%)” value [1, 7] was 1%. The “Population Mitochondria Different-Phenotype (%)” value [1, 7] was 5%, the “Population Mitotic Cells (%)” value [1, 7] was 45% and the “Population Normal (%)” value [1, 7] was 92%. For the same molecule, the “Population Pyknosed Nuclei (%)” value [1, 7] was 7%, the “Population Tubulin-Different-Phenotype (%)” value [1, 7] was 12% and the “Total Cell Count” value [1, 7] was 156. The “Population Apoptotic (%)” value [1, 8] was 50%, the “Population Fragmented Nuclei (%)” value [1, 8] was 18% and the “Population Healthy Nuclei (%)” value [1, 8] was 76%. The “Population Hoechst High Intensity Objects (%)” value [1, 8] was 4%, the “Population Membrane Permeable-Phenotype (%)” value [1, 8] was 3% and the “Population Mitochondria Different-Phenotype (%)” value [1, 8] was 10%. The “Population Mitotic Cells (%)” value [1, 8] was 50%, the “Population Normal (%)” value [1, 8] was 95% and the “Population Pyknosed Nuclei (%)” value [1, 8] was 5%. For the same molecule, the “Population Tubulin-Different-Phenotype (%)” value [1, 8] was 18%, the “Total Cell Count” value [1, 8] was 81 and the “Population Apoptotic (%)” value [1, 9] was 70%. For the same molecule, the “Population Fragmented Nuclei (%)” value [1, 9] was 47%, the “Population Healthy Nuclei (%)” value [1, 9] was 49% and the “Population Hoechst High Intensity Objects (%)” value [1, 9] was 48%. For the same molecule, the “Population Membrane Permeable-Phenotype (%)” value [1, 9] was 4%, the “Population Mitochondria Different-Phenotype (%)” value [1, 9] was 6% and the “Population Mitotic Cells (%)” value [1, 9] was 30%. For the same molecule, the “Population Normal (%)” value [1, 9] was 51%, the “Population Pyknosed Nuclei (%)” value [1, 9] was 3% and the “Population Tubulin-Different-Phenotype (%)” value [1, 9] was 14%. The “Total Cell Count” value [1, 9] was 566, the “Population Apoptotic (%)” value [1, 10] was 100% and the “Population Fragmented Nuclei (%)” value [1, 10] was 49%. For the same molecule, the “Population Healthy Nuclei (%)” value [1, 10] was 47%, the “Population Hoechst High Intensity Objects (%)” value [1, 10] was 66% and the “Population Membrane Permeable-Phenotype (%)” value [1, 10] was 3%. For the same molecule, the “Population Mitochondria Different-Phenotype (%)” value [1, 10] was 3%, the “Population Mitotic Cells (%)” value [1, 10] was 0% and the “Population Normal (%)” value [1, 10] was 33%. The “Population Pyknosed Nuclei (%)” value [1, 10] was 2%, the “Population Tubulin-Different-Phenotype (%)” value [1, 10] was 26% and the “Total Cell Count” value [1, 10] was 352. The “Population Apoptotic (%)” value [1, 11] was 25%, the “Population Fragmented Nuclei (%)” value [1, 11] was 6% and the “Population Healthy Nuclei (%)” value [1, 11] was 90%. The “Population Membrane Permeable-Phenotype (%)” value [1, 11] was 3%, the “Population Mitochondria Different-Phenotype (%)” value [1, 11] was 5% and the “Population Mitotic Cells (%)” value [1, 11] was 75%. The “Population Pyknosed Nuclei (%)” value [1, 11] was 3%, the “Population Tubulin-Different-Phenotype (%)” value [1, 11] was 17% and the “Total Cell Count” value [1, 11] was 245. For the same molecule, the “Population Apoptotic (%)” value [1, 12] was 33%, the “Population Fragmented Nuclei (%)” value [1, 12] was 14% and the “Population Healthy Nuclei (%)” value [1, 12] was 83%. For the same molecule, the “Population Hoechst High Intensity Objects (%)” value [1, 12] was 6%, the “Population Membrane Permeable-Phenotype (%)” value [1, 12] was 4% and the “Population Mitochondria Different-Phenotype (%)” value [1, 12] was 9%. The “Population Mitotic Cells (%)” value [1, 12] was 66%, the “Population Normal (%)” value [1, 12] was 93% and the “Population Pyknosed Nuclei (%)” value [1, 12] was 2%. For the same molecule, the “Population Tubulin-Different-Phenotype (%)” value [1, 12] was 20%, the “Total Cell Count” value [1, 12] was 122 and the “Population Apoptotic (%)” value [1, 13] was 30%. The “Population Fragmented Nuclei (%)” value [1, 13] was 38%, the “Population Healthy Nuclei (%)” value [1, 13] was 57% and the “Population Hoechst High Intensity Objects (%)” value [1, 13] was 38%. The “Population Membrane Permeable-Phenotype (%)” value [1, 13] was 1%, the “Population Mitochondria Different-Phenotype (%)” value [1, 13] was 10% and the “Population Mitotic Cells (%)” value [1, 13] was 69%. The “Population Normal (%)” value [1, 13] was 61%, the “Population Pyknosed Nuclei (%)” value [1, 13] was 3% and the “Population Tubulin-Different-Phenotype (%)” value [1, 13] was 12%. The “Total Cell Count” value [1, 13] was 653, the “Population Apoptotic (%)” value [1, 14] was 100% and the “Population Fragmented Nuclei (%)” value [1, 14] was 44%. For the same molecule, the “Population Healthy Nuclei (%)” value [1, 14] was 55%, the “Population Hoechst High Intensity Objects (%)” value [1, 14] was 57% and the “Population Membrane Permeable-Phenotype (%)” value [1, 14] was 2%. The “Population Mitochondria Different-Phenotype (%)” value [1, 14] was 8%, the “Population Mitotic Cells (%)” value [1, 14] was 0% and the “Population Normal (%)” value [1, 14] was 42%. For the same molecule, the “Population Pyknosed Nuclei (%)” value [1, 14] was 0%, the “Population Tubulin-Different-Phenotype (%)” value [1, 14] was 28% and the “Total Cell Count” value [1, 14] was 411. For the same molecule, the “Growth Rate” value ([2]; 0 h, replicate number 1, timepoint 0 hours) was 0, the “Growth Rate” value ([2]; 6 h, replicate number 2, timepoint 6 hours) was 0 and the “Growth Rate” value ([2]; 12 h, replicate number 1, timepoint 12 hours) was 0. For the same molecule, the “Growth Rate” value ([2]; 12 h, replicate number 2, timepoint 12 hours) was 1, the “Growth Rate” value ([2]; 18 h, replicate number 1, timepoint 18 hours) was 0 and the “Growth Rate” value ([2]; 24 h, replicate number 1, timepoint 24 hours) was 0.
